Measurements of several laboratories.
Lines come from different studies, so protocols differ.
Target: Tyrosine-protein kinase Mer (MERTK, Homo sapiens, UniProt Q12866)
Sequence (Q12866 21-999, as in one of the studies): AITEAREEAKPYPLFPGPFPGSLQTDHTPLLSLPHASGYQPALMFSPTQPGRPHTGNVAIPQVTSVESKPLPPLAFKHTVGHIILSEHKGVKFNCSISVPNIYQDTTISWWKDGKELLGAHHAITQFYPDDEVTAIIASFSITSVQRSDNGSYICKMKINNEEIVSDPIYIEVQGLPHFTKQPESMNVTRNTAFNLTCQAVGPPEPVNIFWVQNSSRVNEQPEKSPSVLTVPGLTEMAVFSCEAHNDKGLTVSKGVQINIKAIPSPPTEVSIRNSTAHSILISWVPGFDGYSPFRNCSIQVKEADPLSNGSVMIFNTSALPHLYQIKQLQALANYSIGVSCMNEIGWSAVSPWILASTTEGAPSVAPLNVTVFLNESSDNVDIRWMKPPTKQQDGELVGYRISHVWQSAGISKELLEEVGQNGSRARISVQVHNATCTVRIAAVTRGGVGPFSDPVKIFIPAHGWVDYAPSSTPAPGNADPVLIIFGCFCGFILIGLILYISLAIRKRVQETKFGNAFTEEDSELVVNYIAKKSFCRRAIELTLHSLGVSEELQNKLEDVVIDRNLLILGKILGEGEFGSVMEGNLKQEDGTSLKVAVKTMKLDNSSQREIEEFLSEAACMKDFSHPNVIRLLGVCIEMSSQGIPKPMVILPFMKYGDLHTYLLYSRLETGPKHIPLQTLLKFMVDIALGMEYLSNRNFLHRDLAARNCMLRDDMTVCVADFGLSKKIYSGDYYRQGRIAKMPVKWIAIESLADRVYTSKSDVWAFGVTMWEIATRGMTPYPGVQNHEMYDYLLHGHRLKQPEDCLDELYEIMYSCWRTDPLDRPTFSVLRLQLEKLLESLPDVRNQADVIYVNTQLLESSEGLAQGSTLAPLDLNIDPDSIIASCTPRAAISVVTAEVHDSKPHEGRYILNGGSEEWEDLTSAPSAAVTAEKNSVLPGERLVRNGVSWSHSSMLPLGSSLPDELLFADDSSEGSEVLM

O=C(NCC1CCOCC1)c1n[nH]cc1NC(=O)c1c(F)cccc1F  remaining binding (binding, competition with immobilised ligand; 1 µM): 98%
COc1ccnn2ncc(-c3ccnc(N(C)C)n3)c12  remaining binding (binding; 1 µM): 99%
O=C(c1ccc(Nc2nccc(-c3cc4ccccc4s3)n2)cc1)N1CCC(N2CCCC2)CC1  remaining binding (binding, competition with immobilised ligand; 1 µM): 42%
O=S(=O)(NC1CCC(c2cc(F)ccc2F)(S(=O)(=O)c2ccc(Cl)cc2)CC1)C(F)(F)F (stereo not drawn)  remaining binding (cell-free assay, competition with immobilised ligand; 1 µM): 99%
CC1CCCN1c1nccc(-c2cnn3ncccc23)n1 (stereo not drawn)  remaining binding (binding; 1 µM): 98%
FC(F)(F)Oc1cccc(-c2cnc3ccc(-c4ccncc4)nn23)c1  remaining binding (cell-free assay, competition with immobilised ligand; 5 µM): 100%
CNC(=O)[C@@H]1CC[C@@H](n2c(-c3ccc4cnccc4c3)nc3ccc(C(=O)NCc4cccc(C(N)=O)c4)cc32)C1  remaining binding (binding, competition with immobilised ligand; 1 µM): 100%
CCc1ccccc1C(=O)Nc1n[nH]c2c(C)c(F)c(C3C(C#N)=C(C)N(C)C(C)=C3C#N)cc12  remaining binding (cell-free assay, competition with immobilised ligand; 1 µM): 80%
CN(CCCC(F)(F)F)c1nccc(-c2cnn3ncccc23)n1  remaining binding (binding; 1 µM): 100%
C=CC(=O)N1CCC(C(=O)NCC(=O)N2CCN(c3nc(-c4cnc(N)nc4C(F)F)nc(N4CCOCC4)n3)CC2)CC1  remaining binding (binding, competition with immobilised ligand; 1 µM): 94%
O=C(NCCCN1CCOCC1)c1ccc(Nc2ncc(Cl)c(-c3ccc(Cl)s3)n2)cc1  remaining binding (binding, competition with immobilised ligand; 1 µM): 5.5%
C[C@@H]1CCN(c2nccc(-c3cnn4ncccc34)n2)C1  remaining binding (binding; 1 µM): 100%
FC(F)(F)c1ccc2c(c1)nc(-c1cccnc1)n2C1CC1  remaining binding (cell-free assay, competition with immobilised ligand; 1 µM): 79%
Cc1cnn2ncc(-c3ccnc(N(C)C)n3)c2c1  remaining binding (binding; 1 µM): 100%
O=C(c1ccc(Nc2ncc(Cl)c(-c3ccc(Cl)s3)n2)cc1)N1CCC(N2CCCC2)CC1  remaining binding (binding, competition with immobilised ligand; 1 µM): 4.3%
CS(=O)(=O)N1CCCC(NC(=O)[C@H](CCC2CCCCC2)NC(=O)c2ccc(CNc3ncnc4c3nnn4-c3ccccc3)cc2)C1 (stereo partly drawn)  remaining binding (cell-free assay, competition with immobilised ligand; 0.1 µM): 91%
c1cnn2ncc(-c3ccnc(N4CCC45COC5)n3)c2c1  remaining binding (binding; 1 µM): 87%
COc1cc(-c2cn(C3CCc4c(F)cccc4N(CC(F)(F)F)C3=O)nn2)ccc1-n1cnc(C)c1 (stereo not drawn)  remaining binding (cell-free assay, competition with immobilised ligand; 1 µM): 100%
COc1ncc2cc3ccccc3nc2c1C#N  remaining binding (cell-free assay, competition with immobilised ligand; 5 µM): 100%
CS(=O)(=O)c1cc(C2(NC(=O)c3cncc4c3cnn4-c3ccc(F)cc3)CC2)ccn1  remaining binding (cell-free assay, competition with immobilised ligand; 1 µM): 100%
COc1cnc(Nc2cccc(S(N)(=O)=O)c2)nc1N1CCN(c2ccccc2)C(=O)C1  remaining binding (binding, competition with immobilised ligand; 1 µM): 94%
